From ChEMBL document CHEMBL4354879, “Bioisosteric Discovery of NPA101.3, a Second-Generation RET/VEGFR2 Inhibitor Optimized for Single-Agent Polypharmacology” (J Med Chem, 2020)
Calls of active or inactive are those of the source. The calls are words filed in the database; no cut-off is given here.

Legend:
[1] = species: Homo sapiens; experiment: Effect on MAPK phosphorylation in RET deficient human Nthy-ori 3-1 cells at 1 to 100 nM measured after 2 hrs by western blot analysis
[2] = molecular target: T1, SHC-transforming protein 1 (Homo sapiens) (UniProt P29353); experiment: Effect on SHC phosphorylation in RET deficient human PC9 cells at 1 to 100 nM measured after 2 hrs by western blot analysis
T1 sequence (whole entry): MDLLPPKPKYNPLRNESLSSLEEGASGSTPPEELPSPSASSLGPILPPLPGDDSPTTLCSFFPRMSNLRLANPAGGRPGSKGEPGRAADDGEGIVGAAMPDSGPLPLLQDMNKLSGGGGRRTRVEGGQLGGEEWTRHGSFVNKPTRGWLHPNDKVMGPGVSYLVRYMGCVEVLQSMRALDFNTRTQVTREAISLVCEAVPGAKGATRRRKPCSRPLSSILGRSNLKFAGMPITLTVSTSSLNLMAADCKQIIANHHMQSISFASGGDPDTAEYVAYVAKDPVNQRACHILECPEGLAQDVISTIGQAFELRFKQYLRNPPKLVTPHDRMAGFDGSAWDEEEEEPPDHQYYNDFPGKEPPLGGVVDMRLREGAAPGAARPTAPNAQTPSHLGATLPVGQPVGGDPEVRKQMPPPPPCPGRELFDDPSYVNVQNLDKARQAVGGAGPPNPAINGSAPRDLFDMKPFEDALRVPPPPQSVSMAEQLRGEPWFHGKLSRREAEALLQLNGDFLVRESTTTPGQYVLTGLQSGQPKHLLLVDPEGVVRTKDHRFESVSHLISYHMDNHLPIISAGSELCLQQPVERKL

[3] = molecular target: Proto-oncogene tyrosine-protein kinase receptor Ret (Homo sapiens, UniProt P07949); experiment: Binding affinity to recombinant phosphorylated RET kinase domain (705 to 1013 residues) (unknown origin) expressed in baculovirus infected Sf9 insect cells assessed as change in melting temperature at 40 uM measured over 240 mins by sypro orange dye based thermal shift assay
[4] = test system: Proto-oncogene tyrosine-protein kinase receptor Ret (Homo sapiens), P07949 [C634R]; experiment: Inhibition of RET isoform 9 C634R mutant (unknown origin) expressed in rat Rat1 assessed as reduction in RET phosphorylation at Y905 residue at 0.3 nM measured after 2 hrs by Western blot analysis; format: cell-based
Summary of the method: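 RAT1 fibroblasts expressing RET-9 C634R, serum-starved, treated 2 h with 0.1–10.0 nM; 50 μg lysate blotted for RET pY905 and pY1062, normalized to total RET; ECL detection.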

[5] = test system: Proto-oncogene tyrosine-protein kinase receptor Ret (Homo sapiens), P07949 [M918T]; experiment: Inhibition of RET […] M918T mutant (unknown origin) expressed in mouse BAF3 cells assessed as reduction in RET phosphorylation at Y905 residue at 0.3 to 30 nM measured after 2 hrs by Western blot analysis; format: cell-based
Summary of the method: (§1)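 Ba/F3 cells stably expressing long-isoform RET-51 mutants (electroporation), cultured in RPMI/10% FCS without IL-3; RET phosphorylation read by Western blot with anti-phospho-Y905 and anti-phospho-Y1062 antibodies, ECL detection.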

[6] = test system: Mus musculus; experiment: In vivo inhibition of RET isoform 9 C634Y mutant transfected in mouse NIH/3T3 cells implanted BALB/c nu/nu mouse assessed as reduction in RET phosphorylation at Y905 residue at 3 mg/kg, po administered once daily via gavage for 2 days measured 3 hrs post-last dose by Western blot analysis
[7] = test system: Mus musculus; experiment: In vivo inhibition of RET isoform 9 C634Y mutant transfected in mouse NIH/3T3 cells implanted BALB/c nu/nu mouse assessed as reduction in MAPK phosphorylation at 3 mg/kg, po administered once daily via gavage for 2 days measured 3 hrs post-last dose by Western blot analysis
[8] = test system: Calu-1; experiment: Cytotoxicity against RET deficient human Calu1 cells supplemented with fresh medium containing compound for every 2 to 3 days measured during compound dosing; format: functional, cell-based
Summary of the method: (§2)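 Human RET-negative lines were seeded in six-well plates at 10000 cells/well, in 5% FCS (Nthy-ori-3-1) or 10% FCS (BCPAP, 8505-C, CALU-1, A549, PC-9). Drug or vehicle was added the day after plating, with medium changed every 2–3 days. Cells were counted every 2–3 days. IC50 was fitted from the last day of the growth curves.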

[9] = molecular target: T1, SHC-transforming protein 1 (Homo sapiens); experiment: Effect on SHC phosphorylation in RET deficient human A549 cells at 1 to 100 nM measured after 2 hrs by western blot analysis; format: cell-based
[10] = test system: Proto-oncogene tyrosine-protein kinase receptor Ret (Homo sapiens), P07949 [C634W]; experiment: Inhibition of Ret isoform 9 C634W mutant in human TT cells assessed as reduction in SHC phosphorylation at 0.3 to 30 nM measured after 2 hrs by Western blot analysis; format: cell-based
[11] = test system: Proto-oncogene tyrosine-protein kinase receptor Ret (Homo sapiens), P07949 [M918T]; experiment: Inhibition of RET […] M918T mutant (unknown origin) expressed in mouse BAF3 cells assessed as reduction in RET phosphorylation at Y1062 residue at 0.3 to 30 nM measured after 2 hrs by Western blot analysis; format: cell-based; summary of the method: as §1
[12] = Inhibition of NCOA4/RET […] (unknown origin) expressed in mouse BAF3 cells assessed as reduction in cell proliferation supplemented with fresh medium containing compound for every 2 to 3 days and measured daily; format: cell-based
[13] = test system: Mus musculus; experiment: In vivo inhibition of RET isoform 9 C634Y mutant transfected in mouse NIH/3T3 cells implanted BALB/c nu/nu mouse assessed as reduction in SHC phosphorylation in tumor at 1 mg/kg, po administered once daily via gavage for 3 days measured 3 hrs post-last dose by Western blot analysis
[14] = test system: BCPAP; experiment: Cytotoxicity against RET deficient human BCPAP cells supplemented with fresh medium containing compound for every 2 to 3 days measured during compound dosing; format: functional, cell-based; summary of the method: as §2
[15] = test system: Proto-oncogene tyrosine-protein kinase receptor Ret (Homo sapiens), P07949 [M918T]; experiment: Inhibition of RET isoform 9 M918T mutant (unknown origin) expressed in rat Rat1 assessed as reduction in RET phosphorylation at Y1062 residue at 1 to 100 nM measured after 2 hrs by Western blot analysis; format: cell-based
Summary of the method: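 Serum-starved RAT1 (RET point mutants) or NIH3T3 (RET rearrangements) cells expressing short RET-9 isoform, treated 2 h; 50 μg total lysate immunoblotted with anti-phospho-Y1062 and anti-phospho-Y905 RET antibodies, normalized to total RET; ECL detection. Compound from 50 mM DMSO stock diluted in growth medium.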

[16] = molecular target: T1, SHC-transforming protein 1 (Homo sapiens); experiment: Effect on SHC phosphorylation in RET deficient human 8505C cells at 1 to 100 nM measured after 2 hrs by western blot analysis; format: cell-based
[17] = molecular target: Macrophage colony-stimulating factor 1 receptor (Homo sapiens, UniProt P07333); experiment: Binding affinity to wild-type human partial length CSF1R (I564 to S939 residues) expressed in bacterial expression system at 100 nM by Kinomescan method relative to control
[18] = Toxicity in BALB/c nu/nu mouse assessed as change in calcium level at 10 mg/kg, po administered daily for 7 days; format: organism-based; conditions: in vivo, 168 h
[19] = molecular target: Voltage-gated inwardly rectifying potassium channel KCNH2 (Homo sapiens, UniProt Q12809); experiment: Inhibition of human ERG expressed in HEK293 cells by patch clamp assay
Voltage-gated inwardly rectifying potassium channel KCNH2, sequence (Q12809 whole entry): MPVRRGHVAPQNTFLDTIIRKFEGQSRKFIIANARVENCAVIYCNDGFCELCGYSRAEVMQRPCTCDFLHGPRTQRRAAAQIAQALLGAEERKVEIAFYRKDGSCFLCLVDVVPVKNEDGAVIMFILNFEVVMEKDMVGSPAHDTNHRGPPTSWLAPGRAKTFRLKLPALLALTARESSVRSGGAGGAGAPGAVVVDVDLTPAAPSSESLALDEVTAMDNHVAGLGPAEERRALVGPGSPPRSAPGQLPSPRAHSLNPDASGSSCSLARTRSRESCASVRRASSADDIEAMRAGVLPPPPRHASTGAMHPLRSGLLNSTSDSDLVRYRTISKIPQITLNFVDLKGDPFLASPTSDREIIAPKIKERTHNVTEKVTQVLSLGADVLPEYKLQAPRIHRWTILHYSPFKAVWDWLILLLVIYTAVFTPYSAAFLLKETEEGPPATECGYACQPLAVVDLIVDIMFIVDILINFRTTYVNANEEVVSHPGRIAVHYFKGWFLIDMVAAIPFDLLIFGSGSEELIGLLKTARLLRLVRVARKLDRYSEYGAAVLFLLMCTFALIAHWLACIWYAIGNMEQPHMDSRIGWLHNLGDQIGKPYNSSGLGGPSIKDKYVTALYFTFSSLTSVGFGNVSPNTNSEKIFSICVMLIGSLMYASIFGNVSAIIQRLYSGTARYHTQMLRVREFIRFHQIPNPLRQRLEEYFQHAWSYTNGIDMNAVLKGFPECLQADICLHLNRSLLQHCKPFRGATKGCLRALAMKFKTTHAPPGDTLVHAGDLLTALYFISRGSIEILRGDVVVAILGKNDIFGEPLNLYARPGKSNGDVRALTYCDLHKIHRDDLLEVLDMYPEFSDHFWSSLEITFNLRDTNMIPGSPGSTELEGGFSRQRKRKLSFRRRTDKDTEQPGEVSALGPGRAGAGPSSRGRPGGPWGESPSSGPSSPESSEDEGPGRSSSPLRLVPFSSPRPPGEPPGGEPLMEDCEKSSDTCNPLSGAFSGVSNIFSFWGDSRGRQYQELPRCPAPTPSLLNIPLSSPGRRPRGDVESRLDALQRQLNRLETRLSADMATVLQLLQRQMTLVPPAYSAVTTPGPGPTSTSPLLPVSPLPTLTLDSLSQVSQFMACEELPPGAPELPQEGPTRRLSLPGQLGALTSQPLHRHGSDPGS

Proto-oncogene tyrosine-protein kinase receptor Ret (Homo sapiens), P07949 [M918T], sequence (P07949 whole entry M918T, canonical isoform): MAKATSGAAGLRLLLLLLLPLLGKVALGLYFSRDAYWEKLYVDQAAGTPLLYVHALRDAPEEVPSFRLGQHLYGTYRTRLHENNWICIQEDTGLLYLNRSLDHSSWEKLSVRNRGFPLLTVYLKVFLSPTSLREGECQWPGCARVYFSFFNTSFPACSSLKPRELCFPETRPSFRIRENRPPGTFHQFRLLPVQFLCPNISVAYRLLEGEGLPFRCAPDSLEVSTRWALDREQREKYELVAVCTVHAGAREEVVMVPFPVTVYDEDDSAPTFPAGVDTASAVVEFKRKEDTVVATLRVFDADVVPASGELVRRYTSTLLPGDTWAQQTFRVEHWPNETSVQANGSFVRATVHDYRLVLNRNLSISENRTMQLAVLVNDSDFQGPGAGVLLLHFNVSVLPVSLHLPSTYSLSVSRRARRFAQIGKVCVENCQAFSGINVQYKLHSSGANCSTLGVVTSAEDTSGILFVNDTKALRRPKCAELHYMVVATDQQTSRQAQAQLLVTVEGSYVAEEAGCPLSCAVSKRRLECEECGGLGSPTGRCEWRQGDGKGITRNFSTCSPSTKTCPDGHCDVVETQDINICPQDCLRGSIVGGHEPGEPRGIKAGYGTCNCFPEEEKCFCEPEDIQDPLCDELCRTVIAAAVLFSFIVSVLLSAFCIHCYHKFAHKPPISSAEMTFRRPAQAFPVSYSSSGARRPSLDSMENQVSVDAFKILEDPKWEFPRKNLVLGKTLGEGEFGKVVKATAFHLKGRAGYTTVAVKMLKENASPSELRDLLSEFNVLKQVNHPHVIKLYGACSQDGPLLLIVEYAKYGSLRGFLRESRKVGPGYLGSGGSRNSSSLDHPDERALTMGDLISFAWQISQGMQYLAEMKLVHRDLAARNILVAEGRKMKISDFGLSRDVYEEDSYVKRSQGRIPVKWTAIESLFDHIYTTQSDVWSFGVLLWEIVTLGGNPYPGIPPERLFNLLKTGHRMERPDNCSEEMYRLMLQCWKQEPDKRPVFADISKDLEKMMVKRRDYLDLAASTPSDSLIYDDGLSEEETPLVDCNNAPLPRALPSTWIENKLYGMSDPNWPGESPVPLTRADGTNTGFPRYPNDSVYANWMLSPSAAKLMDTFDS
Proto-oncogene tyrosine-protein kinase receptor Ret (Homo sapiens), P07949 [C634W], sequence (P07949 whole entry C634W, canonical isoform): as the sequence (P07949 whole entry M918T, canonical isoform) above, with C634W, T918M counted along it
Proto-oncogene tyrosine-protein kinase receptor Ret, sequence (P07949 whole entry, the tested form may be a part, canonical isoform): as the sequence (P07949 whole entry M918T, canonical isoform) above, with T918M counted along it
Macrophage colony-stimulating factor 1 receptor, sequence (P07333 whole entry, the tested form may be a part): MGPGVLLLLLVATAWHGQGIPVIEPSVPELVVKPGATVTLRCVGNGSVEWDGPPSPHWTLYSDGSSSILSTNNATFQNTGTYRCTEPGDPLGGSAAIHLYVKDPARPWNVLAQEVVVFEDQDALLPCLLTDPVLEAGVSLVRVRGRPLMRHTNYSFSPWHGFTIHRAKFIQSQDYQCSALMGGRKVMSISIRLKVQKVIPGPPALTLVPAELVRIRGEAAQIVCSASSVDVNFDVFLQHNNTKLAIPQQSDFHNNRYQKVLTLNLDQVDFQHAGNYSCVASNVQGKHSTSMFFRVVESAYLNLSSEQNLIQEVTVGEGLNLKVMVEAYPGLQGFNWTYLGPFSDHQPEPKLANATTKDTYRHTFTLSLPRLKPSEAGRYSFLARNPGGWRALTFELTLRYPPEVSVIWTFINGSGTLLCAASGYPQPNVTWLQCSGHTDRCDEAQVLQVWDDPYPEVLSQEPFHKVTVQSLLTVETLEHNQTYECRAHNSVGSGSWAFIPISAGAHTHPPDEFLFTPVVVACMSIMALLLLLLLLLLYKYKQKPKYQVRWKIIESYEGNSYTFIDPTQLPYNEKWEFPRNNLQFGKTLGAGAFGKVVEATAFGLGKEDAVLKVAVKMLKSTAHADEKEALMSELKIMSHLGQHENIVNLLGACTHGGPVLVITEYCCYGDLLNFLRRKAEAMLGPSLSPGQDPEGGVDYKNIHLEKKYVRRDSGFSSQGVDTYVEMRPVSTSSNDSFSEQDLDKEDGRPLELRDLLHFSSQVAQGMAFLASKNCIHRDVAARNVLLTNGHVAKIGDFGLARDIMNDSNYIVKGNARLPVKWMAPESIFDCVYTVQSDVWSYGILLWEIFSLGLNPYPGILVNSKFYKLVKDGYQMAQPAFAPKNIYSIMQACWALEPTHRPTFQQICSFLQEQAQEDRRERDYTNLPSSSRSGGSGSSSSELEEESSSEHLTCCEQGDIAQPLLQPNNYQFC
Proto-oncogene tyrosine-protein kinase receptor Ret (Homo sapiens), P07949 [C634R], sequence (P07949 whole entry C634R, canonical isoform): as the sequence (P07949 whole entry M918T, canonical isoform) above, with C634R, T918M counted along it

With CC(C)(C)c1cc(NC(=O)Cc2ccc(-n3cnc4cc(-c5ccc(S(C)(=O)=O)cc5)ccc43)cc2)no1 the Activity [1] was “inactive”, the Activity [2] was “inactive” and the ΔTm [3] was 16 °C. For the same molecule, the inhibition [4] was “Active”, the inhibition [5] was “Active” and the inhibition [6] was “Active”. For the same molecule, the inhibition [7] was “Active”, the IC50 [8] was over 100 nM and the Activity [9] was “inactive”. The inhibition [10] was “Active”, the inhibition [11] was “Active” and the IC50 [12] was 3.1 nM. For the same molecule, the inhibition [13] was “Active”, the IC50 [14] was over 100 nM and the inhibition [15] was “Active”. The Activity [16] was “inactive”, the Activity [17] was over 90% and the Activity [18] was “Non-Toxic”. The IC50 [19] was 7570 nM.
